From ChEMBL document CHEMBL1125383, “Benzazepinone calcium channel blockers. 4. Structure-activity overview and intracellular binding site” (J Med Chem, 1992)

How the values were obtained:
[1] = Partition coefficient (logP); format: physicochemical; details: octanol/water
[2] = Concentration required to cause 50% relaxation of maximal contraction in circumferential rabbit aorta strips in response to KCl (100 mM); format: functional, tissue-based, Oryctolagus cuniculus
[3] = target: T1, Voltage-gated L-type calcium channel (Rattus norvegicus, UniProt P22002+Q02485+P27732); assay: Percentage decrease in blood pressure at a dose of 135 uM/kg for 0-6 h in spontaneously hypertensive rats.; format: functional, tissue-based
Method in brief: (§1)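 Spontaneously hypertensive rats, n = 5, given 135 µmol/kg orally; systolic pressure recorded directly; maximum percent fall from predrug control noted within 0-6, 6-12 and 12-18 h windows after dosing; mean of five rats.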

[4] = target: T1, Voltage-gated L-type calcium channel; assay: Percentage decrease in blood pressure at a dose of 135 uM/kg for 12-18 hr in spontaneously hypertensive rats.; format: functional, tissue-based; method in brief: as §1
[5] = target: T1, Voltage-gated L-type calcium channel; assay: Percentage decrease in blood pressure at a dose of 135 uM/kg for 6-12 hr in spontaneously hypertensive rats.; format: functional, tissue-based; method in brief: as §1

Row | SMILES | logP [1] | IC50 ([2]; Oryctolagus cuniculus, Aorta) [nM] | Decrease in blood pressure [3] [%] | Decrease in blood pressure [4] [%] | Decrease in blood pressure [5] [%] | IC50 [2] [nM]
1 | C=CC[C@H]1C(=O)N(CCN(C)C)c2cccc(C(F)(F)F)c2C[C@H]1c1ccc(OC)cc1 | 4.6 | 100 | 24 | 29 |  | 
2 | CCOC(=O)c1cccc2c1C[C@@H](c1ccc(OC)cc1)[C@@H](OC(C)=O)C(=O)N2CCN(C)C | 2.2 |  | 4 | 5 | 6 | 
3 | C=CC[C@H]1C(=O)N(CCN(C)C)c2ccccc2C[C@H]1c1ccc(OC)cc1 | 3.3 |  | 25 | 18 | 23 | 
4 | COc1ccc([C@@H]2Cc3c(cccc3C(F)(F)F)N(CCN(C)CCCCc3ccccc3)C(=O)[C@@H]2OC(C)=O)cc1 |  | 73 | 28 | 24 | 23 | 
5 | C=CCN(C)CCN1C(=O)[C@H](OC(C)=O)[C@H](c2ccc(OC)cc2)Cc2c1cccc2C(F)(F)F |  | 170 | 28 | 25 | 26 | 
6 | COc1ccc([C@@H]2Cc3c(cccc3C(F)(F)F)N(CCN3CCCC3)C(=O)[C@@H]2C)cc1 |  | 1100 | 8 | 11 | 10 | 
7 | CNCCN1C(=O)[C@H](OC(C)=O)[C@H](c2ccc(OCOC)cc2)Cc2c1cccc2C(F)(F)F |  |  | 6 | 8 | 8 | 
8 | CNCCN1C(=O)[C@H](OC(C)=O)[C@H](c2ccc(OC)cc2)Cc2c1cccc2C(F)(F)F |  |  | 32 | 32 | 34 | 
9 | CNCCN1C(=O)[C@H](OC(C)=O)[C@H](c2ccc(OCCOC)cc2)Cc2c1cccc2C(F)(F)F |  | 39000 | 5 | 7 | 5 | 
10 | COc1ccc([C@@H]2Cc3c(C(=O)OCc4ccccc4)cccc3N(CCN(C)C)C(=O)[C@@H]2OC(C)=O)cc1 | 3.3 | 3500 | 4 | 8 | 8 | 
11 | COc1ccc([C@@H]2Cc3c(cccc3C(F)(F)F)N(CCCN(C)C)C(=O)[C@@H]2C)cc1 |  | 1100 | 24 | 24 | 22 | 
12 | CCc1ccc([C@@H]2Cc3c(cccc3C(F)(F)F)N(CCN(C)C)C(=O)[C@@H]2C)cc1 |  | 2400 | 20 | 13 | 14 | 
13 | COc1ccc([C@@H]2Cc3c(ccc(Br)c3OC)N(CCN(C)C)C(=O)[C@@H]2C)cc1 | 3.4 | 85 | 9 | 14 | 12 | 
14 | COc1ccc([C@@H]2Cc3c(OC)cccc3N(CCN(C)C)C(=O)[C@@H]2OC(C)=O)cc1 | 1.9 |  | 0 | 1 | 0 | 
15 | CCCN(C)CCN1C(=O)[C@H](OC(C)=O)[C@H](c2ccc(OC)cc2)Cc2c1cccc2C(F)(F)F |  | 190 | 27 | 28 | 26 | 
16 | COc1ccc([C@@H]2Cc3c(cccc3C(F)(F)F)N(CCN(C)C(C)=O)C(=O)[C@@H]2O)cc1 |  | 2200 |  |  |  | 
17 | C#CCN(C)CCN1C(=O)[C@H](OC(C)=O)[C@H](c2ccc(OC)cc2)Cc2c1cccc2C(F)(F)F |  | 3300 | 26 | 25 | 25 | 
18 | CSc1ccc([C@@H]2Cc3c(cccc3C(F)(F)F)N(CCN(C)C)C(=O)[C@@H]2C)cc1 |  | 730 | 12 | 5 | 8 | 
19 | C[C@H]1C(=O)N(CCN(C)C)c2cccc(C(F)(F)F)c2C[C@H]1c1ccc(O)cc1 |  | 160 | 10 | 7 | 5 | 
20 | COc1ccc([C@@H]2Cc3c(cccc3C(F)(F)F)N(CCN(C)C)C(=O)[C@@H]2C)cc1 |  | 76 | 28 | 22 | 22 | 
21 | COc1ccc([C@@H]2Cc3c(cccc3C(F)(F)F)N(CCN(C(C)C)C(C)C)C(=O)[C@@H]2C)cc1 |  | 4200 | 14 | 8 | 8 | 
22 | COc1ccc([C@@H]2Cc3c(cccc3C(F)(F)F)N(CCN(C)C)C(=O)[C@@H]2OC(C)=O)cc1 |  | 150 | 31 | 20 | 27 | 

Row | SMILES | logP [1] | IC50 ([2]; Oryctolagus cuniculus, Aorta) [nM] | Decrease in blood pressure [3] [%] | Decrease in blood pressure [4] [%] | Decrease in blood pressure [5] [%] | IC50 [2] [nM]
23 | COc1ccc([C@@H]2Cc3c(OC)cccc3N(CCN(C)C)C(=O)[C@@H]2C)cc1 | 2.6 | 420 | 7 | 8 | 10 | 
24 | COc1ccc([C@@H]2Cc3c(Cl)cccc3N(CCN(C)C)C(=O)[C@@H]2OC(C)=O)cc1 | 2.4 |  | 9 | 11 | 8 | 
25 | COc1ccccc1[C@@H]1Cc2cc(Cl)ccc2N(CCN(C)C)C(=O)[C@@H]1OC(C)=O |  |  | 2 | 0 | 2 | 
26 | COc1ccc([C@@H]2Cc3c(C)cccc3N(CCN(C)C)C(=O)[C@@H]2OC(C)=O)cc1 | 1.7 | 2500 | 6 | 12 | 10 | 
27 | COc1ccc([C@@H]2Cc3c(cccc3C(F)(F)F)N(CCNC(C)C)C(=O)[C@@H]2C)cc1 |  | 950 | 17 | 10 | 15 | 
28 | CCC[C@H]1C(=O)N(CCN(C)C)c2ccccc2C[C@H]1c1ccc(OC)cc1 |  | 340 | 10 | 12 | 11 | 
29 | COc1ccc([C@@H]2Cc3c(cccc3C(F)(F)F)N(CCN(C)C)C(=O)[C@@H]2O)cc1 | 2.1 |  | 21 | 28 | 26 | 
30 | CNC(=O)CN1C(=O)[C@H](OC(C)=O)[C@H](c2ccc(OC)cc2)Cc2c1cccc2C(F)(F)F |  | 6200 | 13 | 10 | 8 | 
31 | COc1ccc([C@@H]2Cc3c(cccc3C(F)(F)F)N(CC[N+](C)(C)C)C(=O)[C@@H]2C)cc1.[I-] |  | 6200 | 25 | 21 | 22 | 
32 | COc1ccc([C@@H]2Cc3c(cccc3C(F)(F)F)N(CCN(C)C(C)C)C(=O)[C@@H]2C)cc1 |  | 810 | 18 | 14 | 15 | 
33 | COc1ccc([C@@H]2Cc3cc(C(F)(F)F)ccc3N(CCN(C)C)C(=O)[C@@H]2CC(C)=O)cc1 | 2.7 |  | 23 | 28 | 28 | 
34 | COc1cccc([C@@H]2Cc3cc(Cl)ccc3N(CCN(C)C)C(=O)[C@@H]2OC(C)=O)c1 |  |  | 5 | 3 | 2 | 
35 | COc1ccc([C@@H]2Cc3cc(OC)ccc3N(CCN(C)C)C(=O)[C@@H]2OC(C)=O)cc1 | 1.2 |  | 15 | 10 | 8 | 
36 | CNc1ccc([C@@H]2Cc3c(cccc3C(F)(F)F)N(CCN(C)C)C(=O)[C@@H]2C)cc1 |  | 330 | 14 | 20 | 18 | 
37 | COc1ccc([C@@H]2Cc3c(cccc3C(F)(F)F)N(CCN(C)C)C(=O)[C@@H]2C)cc1OC |  | 3800 | 3 | 5 | 5 | 
38 | COc1ccc([C@@H]2Cc3cc(SC)ccc3N(CCN(C)C)C(=O)[C@@H]2OC(C)=O)cc1 | 2 | 600 | 19 | 21 | 20 | 
39 | COc1ccc([C@@H]2Cc3ccccc3N(CCN(C)C)C(=O)[C@@H]2OC(C)=O)cc1 | 1.2 |  | 8 | 13 | 8 | 
40 | COc1ccc([C@@H]2Cc3c(cccc3C(F)(F)F)N(CC(C)N(C)C)C(=O)[C@@H]2C)cc1 (stereo in doubt; 15l) |  | 360 | 26 | 14 | 17 | 
41 | COc1ccc([C@@H]2Cc3c(cccc3C(F)(F)F)N(CC(C)N(C)C)C(=O)[C@@H]2C)cc1 (stereo in doubt; 15m) |  |  |  | 12 | 16 | 400
42 | COc1ccc([C@@H]2Cc3c(cccc3C(F)(F)F)N(C(C)CN(C)C)C(=O)[C@@H]2C)cc1 (stereo in doubt; 15n) |  |  | 15 |  |  | 5900
43 | COc1ccc([C@@H]2Cc3c(cccc3C(F)(F)F)N(C(C)CN(C)C)C(=O)[C@@H]2C)cc1 (stereo in doubt; 15o) |  |  | 16 | 16 | 16 | 2300
